# Source: PubChem
# A selection: hits, their analogues and other compounds. The true share with any hit is near 6.3%.
# Ecoli tolC: blocks growth of E. coli BW25113 tolC mutant; OD615; growth inhibition, % at 10 µM (by protocol); 2.2% of 65,000 active;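 active = growth inhibition at or above a cutoff equal to the mean over every tested compound plus 3 SD, cut at about 60% in these data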;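 note: growth measured after 20 h incubation at 37 °C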
#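 Material: E. coli BW25113 ΔtolC::kan, tolC deletion mutant strain. Measure: percent growth inhibition. Schedule: 37 °C, 20 h exposure. Doses: single-point testing at 10 µM. Signal: A615 absorbance measurement. Buffer or medium: kanamycin-containing LB broth (50 µg/mL).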
# PostGolgi yeast: growth inhibition of a yeast mutant, post-Golgi transport screen; post-Golgi transport phenotypic cell assay; inhibition, % at 10 µM; 0.9% of 98,000 active;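 note: yeast cells grown in 1536-well plates; yeast grown about 18 h at 30C before absorbance read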
# Ecoli WT expand: growth inhibitors of E. coli BW25113 wild type. growth inhibition, % at 100 µM. OD600 absorbance. 0.15% of 98,000 active;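 active = growth inhibition above about 50% at one test dose, limit read from the data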;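 note: growth measured after 20 h incubation at 37 °C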
# PostGolgi ctrl: inhibits growth of the yeast control strain | efflux-deficient yeast background strain, growth absorbance A615, 16 h | inhibition, % at 10 µM | 5% of 98,000 active
# * = called active by the depositor; x = no result shown. Cut-off read from the data, not from the text of the source, unless noted: active = inhibition above about 30%; inactive = the rest.
SMILES,Ecoli tolC,PostGolgi yeast,Ecoli WT expand,PostGolgi ctrl
Cc1sc(NC(=O)c2ccco2)c(C(c2cccnc2)N2CCN(c3ccc(F)cc3)CC2)c1C (stereo unspecified),13.1,10.0,-12.0,27.0
Cc1cccc(-n2c(SCc3cc(=O)n4ccsc4n3)nc3ccccc32)c1,14.5,5.0,-10.0,32.5*
N#Cc1nc(-c2ccccc2Cl)oc1NCc1ccco1,40.8,-1.9,15.0,31.4*
O=S1(=O)CC(O)C(N2CCC(c3ccccc3)CC2)C1 (stereo unspecified),-8.8,5.0,7.0,45.2*
COc1ccc(CCCc2nnc(SCC(=O)Nc3ncc(C)s3)o2)cc1,-9.0,0.5,-9.0,42.7*
CC(C)(C)OC(=O)NC(CCCCNC=O)C(=O)O (stereo unspecified),-11.2,0.3,7.0,16.1
Cc1ccc(C(=O)O)cc1NC(=S)NC(=O)C(c1ccccc1)c1ccccc1,x,-0.6,6.0,3.8
Clc1cc(Cl)cc(Nc2ncn[nH]2)c1,x,-7.9,22.0,5.5
COc1ccc(/C=C/C(=O)OC(C)CN2CCOCC2)cc1 (stereo unspecified),x,-7.2,3.0,-3.4
Clc1ccc(Sc2ccc(/C=N/n3cnnc3)o2)cc1,x,5.5,4.0,22.6
CCOC(=O)c1ccc(NC(=O)CC2OCCN(CC)C2=O)cc1 (stereo unspecified),-4.8,-3.7,-2.0,35.0*
C=CCn1c(-c2c[nH]c3ccccc23)n[nH]c1=S,31.7,-4.0,12.0,4.3
Cc1cc(Nc2ccccc2)n(-c2nc3ccccc3[nH]2)n1,95.3*,2.6,-10.0,41.2*
CCn1cc(C(=O)NCc2ccccc2)c(=O)c2cc(F)c(N3CCN(C(=O)c4ccco4)CC3)cc21,x,-0.7,45.0,29.9
CC1=C(C(=O)OC2CCCCC2)C(c2ccco2)C2=C(CC(C)(C)CC2=O)N1 (stereo unspecified),41.6,18.9,-3.0,40.5*
O=S(=O)(Nc1cccc2ccccc12)N1CCCC1,5.6,17.0,4.0,9.0
COc1ccc(S(=O)(=O)NC2CC3CCC2C3)cc1Cl (stereo unspecified),8.0,81.4*,3.0,94.9*
Cc1noc(NS(=O)(=O)c2ccc(NC(=O)CSc3nc4ccccc4[nH]3)cc2)c1C,10.8,-2.1,7.0,37.0*
CCOC(=O)c1cnc(-n2nc(C)cc2C)nc1Nc1ccc(N(C)C)cc1,78.3*,2.3,7.0,28.8
O=C(CC(O)(c1ccccc1)C(F)(F)C(F)F)c1cccs1 (stereo unspecified),12.6,-1.6,10.0,8.1
CCCn1c(=O)c2ccccc2n2c(SCC(=O)c3ccc(F)cc3)nnc12,-4.9,x,x,x
CCC(C)[C@@H](NC(=O)OC(C)(C)C)c1nnc(S(=O)(=O)Cc2cccc(C)c2)o1 (stereo partly specified),-7.0,14.9,4.0,51.6*
COc1ccc(C2C(C#N)=C(N)N3C(=C2C#N)Sc2ccccc23)cc1 (stereo unspecified),14.6,-7.5,-4.0,30.3*
Cc1noc(C)c1COC(=O)c1ccc2c(c1)OCO2,0.3,-5.5,0.0,42.6*
N#CCCN(C(=O)CSc1nc(-c2ccccc2)cn1N)c1ccc(F)cc1,x,1.7,-3.0,4.1
SMILES,Ecoli tolC,PostGolgi yeast,Ecoli WT expand,PostGolgi ctrl
O=S(=O)(Nc1ccc(S(=O)(=O)N2CCCCCC2)cc1)c1cccs1,x,-5.4,-3.0,-11.1
Cc1cc(C)n(-c2nc(NCC(C)O)c3c4c(sc3n2)CCCC4)n1 (stereo unspecified),94.0*,4.6,-3.0,20.1
CC(C)CN(CC(C)C)C(=O)CC(=O)NC(=O)c1ccc(Cl)cc1,x,-2.2,3.0,8.6
CCc1nc2sc3ccccc3c(=O)c2c(=O)n1CCOC,x,-10.4,4.0,-19.7
CN(C)CCN(Cc1ccccc1)c1ccnc(N(C)C)c1C#N,-7.6,4.1,2.0,15.1
Cc1ccc2[nH]c(C(=O)O)c(NC(=O)CN3CCN(c4cccc(C)c4C)CC3)c2c1,95.7*,0.5,-4.0,2.1
N#Cc1c(N)oc(-c2ccc3c(c2)OCO3)c1-c1ccc2c(c1)OCO2,72.3*,-2.8,-3.0,21.6
O=C1CCCc2ccccc2N1Cc1c(Cl)cccc1Cl,x,8.3,5.0,41.5*
COc1ccc(N(CC(=O)NCc2ccccc2)S(=O)(=O)c2c(C)nn(C)c2C)cc1,x,1.2,0.0,8.6
COc1ccc2nc(C)c3cc(C)oc3c2c1,22.4,-4.1,13.0,-1.6
C=CCSc1nccc(-c2nn(-c3ccc(C)cc3)ccc2=O)n1,x,1.9,-20.0,34.2*
Cc1cc(NC(=O)c2ccc(S(=O)(=O)N3CCOCC3)cc2)nc2c1c(=O)oc1ccccc12,15.6,31.3*,-12.0,4.0
COc1ccc(CNc2nc3c(c(=O)n(Cc4ccc(F)cc4)c(=O)n3C)n2C)cc1,71.0*,-5.2,10.0,19.8
COc1ccccc1NC(=O)COc1cc(C)nc(C(C)C)n1,x,9.8,-11.0,37.5*
Cc1csc(NC(=O)CSc2ncnc3c2cnn3-c2ccccc2Cl)n1,61.0*,1.0,2.0,31.7*
Cc1cc(C)c(C)c(S(=O)(=O)N2C(=S)NC(=O)C2C(C)C)c1C (stereo unspecified),x,7.5,11.0,43.9*
CC(=O)Nc1ccc(S(=O)(=O)N2CCCN(S(=O)(=O)c3ccc(NC(C)=O)cc3)CC2)cc1,0.0,6.4,-9.0,0.8
CCSc1ncnc2c1sc1nc(-c3ccco3)c3c(c12)CC(C)(C)OC3,x,14.2,3.0,32.3*
O=C1CCCc2ccccc2N1Cc1ccccc1Cl,x,9.2,6.0,34.4*
Cn1c(=O)n(CCc2ccccc2)c(=O)c2c1nc1n2CCCN1CCc1ccccc1,76.5*,6.0,-26.0,37.0*
Clc1ccc(Cl)c(OCc2cc(-c3ccccc3Cl)on2)c1,x,-2.2,-2.0,4.1
COc1ccc(NC(=O)/C(Cl)=C(/Cl)S(=O)(=O)Cc2ccccc2)cn1,x,16.6,12.0,78.4*
Cc1c([N+](=O)[O-])c(C(=O)N2CCCC2)nn1C,x,-3.5,5.0,42.0*
OCCNCc1cc(Br)ccc1OCc1ccc(Cl)cc1,x,-5.5,32.0,0.8
COc1ccc(N2C(=O)CCC(C(C)=O)=C2C)cc1,4.2,0.6,-5.0,0.1
SMILES,Ecoli tolC,PostGolgi yeast,Ecoli WT expand,PostGolgi ctrl
Cc1ccccc1N=C(NOCc1ccc(Cl)cc1Cl)c1nonc1N,x,-4.7,-15.0,35.5*
COc1ccccc1S(=O)(=O)n1cc(Cc2ccccc2)c(N)n1,-5.2,-6.3,-2.0,9.2
CC(C)(C)OC(=O)N[C@@H](Cc1ccccc1)c1nnc(S(=O)(=O)Cc2ccccc2)o1,2.7,17.1,1.0,10.0
C#CCONC(=O)c1cc(OCC(F)(F)F)ccc1OCC(F)(F)F,x,-5.3,2.0,-1.0
O=C(CSc1nc(O)c(C2CCCCC2)c(=O)[nH]1)Nc1ccc(Cl)cc1,61.6*,0.2,1.0,7.5
CCCCn1c(CN2CCN(c3cccc(Cl)c3)CC2)nc2c1c(=O)n(C)c(=O)n2C,30.7,-3.6,8.0,19.2
COc1cc(Nc2nc3ccccc3n3nnnc23)cc(OC)c1OC,x,-4.2,-10.0,5.6
Cc1noc(NS(=O)(=O)c2ccc(N/C=C\C(=O)c3ccc4c(c3)OCO4)cc2)c1C,x,-6.7,25.0,38.0*
Cc1ccnc(SCC(=O)Nc2sc3c(c2C#N)CCCC3)n1,41.3,0.1,-4.0,6.7
CC(C)c1cc(Br)ccc1OCCCN1C(=O)NC(C)(C)C1=O,x,-4.2,-6.0,37.5*
